Assay results taken from ChEMBL document CHEMBL3603821, “Optimization of N-aryl-6-methoxy-1,2,3,4-tetrahydroquinolines as tubulin polymerization inhibitors” (Bioorg Med Chem, 2015).
pIC50: −log10 of the molar value. Values after ≈ are worked out from the molar mass of the structure shown.

Key:
Tubulin = assay: Inhibition of tubulin (unknown origin) assembly pre-incubated for 15 mins before GTP addition measured after 20 mins by turbidimetry; type: protein-complex assay, Homo sapiens
[1] = Antiproliferative activity against human vincristine-resistant KBVIN cells expressing P-glycoprotein assessed as cell growth inhibition by SRB assay; type: functional
How it was run: (§1)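 SRB assay in a human tumor cell line panel (A-549 lung, KB nasopharyngeal, P-glycoprotein-overexpressing KBvin, DU145 prostate).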

A549 = assay: Antiproliferative activity against human A549 cells assessed as cell growth inhibition by SRB assay; type: functional; how it was run: as §1
Tubulin (Homo sapiens) [2] = biological target: T1, Tubulin (Homo sapiens) (UniProt P68371+Q9H4B7+P0DPH7+P68366+Q13509+Q71U36+P04350+Q3ZCM7+P07437+P68363+Q9BQE3+Q6PEY2+Q13885+Q9BVA1+Q9BUF5); assay: Displacement of [3H]-colchicine from tubulin (unknown origin) at 5 uM after 10 mins; type: protein-complex assay
How it was run: (§2)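 Radioligand binding competition: 1.0 μM tubulin incubated with 5.0 μM [3H]colchicine plus inhibitor at 5.0 or 1.0 μM for 10 min at 37 °C. At that point control binding is about 40–60% of maximum. Result is percent inhibition of colchicine binding ± SD.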

KB = assay: Antiproliferative activity against human KB cells assessed as cell growth inhibition by SRB assay; type: functional
Tubulin (Homo sapiens) [3] = biological target: T1, Tubulin (Homo sapiens); assay: Displacement of [3H]-colchicine from tubulin (unknown origin) at 1 uM after 10 mins; type: protein-complex assay; how it was run: as §2
DU-145 = assay: Antiproliferative activity against human DU145 cells assessed as cell growth inhibition by SRB assay; type: functional; how it was run: as §1
[4] = Aqueous solubility of the compound at pH 7.4 by HPLC-UV method; type: physicochemical; conditions: buffer
[5] = Octanol/water partition coefficient, log P of the compound after 24 hrs by HPLC analysis; type: physicochemical
How it was run: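 Log P measured at pH 7.4 with HPLC-UV on a C18 column (4.6 × 150 mm, 5 μm). Eluent MeOH/water 80:20 containing 0.04% ammonium acetate, run at 0.8 mL/min, with detection at 254 nm. Value given as mean ± SD of three separate experiments.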

Compound	pIC50 (Tubulin)	GI50 [1] [nM]	GI50 (A549) [nM]	inhibition (Tubulin (Homo sapiens) [2]) [%]	GI50 (KB) [nM]	inhibition (Tubulin (Homo sapiens) [3]) [%]	GI50 (DU-145) [nM]	solubility [4] [µg/mL]	logP [5]
COc1ccc2c(c1)CCCN2c1ncnc2ccccc12	5.89	19	18	91	14	69			
COc1ccc2c(c1)CCCN2c1nc(N)nc2[nH]cnc12		18900	19400		17500		18000		
COc1ccc2c(c1)CCCN2c1nc(NC2CC2)nc2ccccc12	5.89		16	89	13	56	16	2.55 (≈ 7.36 µM)	4.13
COc1ccc2c(c1)CCCN2c1nc(OC)nc2ccccc12		30	24		26		21		
COc1ccc2c(c1)CCCN2c1nc(NC2CCCC2)nc2ccccc12	5.24	1420	1340	29	1190		1290		
COc1ccc2c(c1)CCCN2c1nc(N(C)C)nc2ccccc12		200	170		140		150		
COc1ccc2c(c1)CCCN2c1cncc2ccccc12	5.48	1540	1950	39	1480		920		
COc1ccc2c(c1)CCCN2c1ncnc2[nH]cnc12		> 35000	> 35000		> 35000		> 35000		
COc1ccc2c(c1)CCCN2c1nccc2ccccc12	5.59	1640	2080	37	1720		1470		
COc1ccc2c(c1)CCCN2c1ccnc2ccccc12		180	200		160		180		
COc1ccc2c(c1)CCCN2c1cccc2cccnc12	< 4.70	8710	12100		16200		12800		
COc1ccc(/C=C\c2cc(OC)c(OC)c(OC)c2)cc1O [COMBRETASTATIN A4]		1.2	84.1		3.6				
COc1ccc2c(c1)CCCN2c1nc(F)nc2[nH]cnc12		27100	23600		> 33000		25500		
CC(=O)O[C@H]1C(=O)[C@@]2(C)[C@H]([C@H](OC(=O)c3ccccc3)[C@]3(O)C[C@H](OC(=O)[C@H](O)[C@@H](NC(=O)c4ccccc4)c4ccccc4)C(C)=C1C3(C)C)[C@]1(OC(C)=O)CO[C@@H]1C[C@@H]2O [PACLITAXEL]		1210	7.6		6.4		6		
COc1ccc2c(c1)CCCN2c1nc(NCCCO)nc2ccccc12	6.07	19	16	78	18	49	20	75.6 (≈ 207 µM)	3.43
